Experimental data pooled from the literature.
Protocols differ between the studies behind these lines.
Organism: Staphylococcus aureus
Observed: microbial growth

COC(=O)c1cc(-c2cccc(NC(=O)Nc3ccc(F)cc3F)c2)on1
MIC (broth dilution; ATCC29213): > 64 µg/mL

CC[C@H]1OC(=O)[C@H](C)[C@@H](O[C@H]2C[C@@](C)(OC)[C@@H](O)[C@H](C)O2)[C@H](C)[C@@H](O[C@@H]2O[C@H](C)C[C@H](N(C)C)[C@H]2O)[C@](C)(O)C[C@@H](C)C(=O)[C@H](C)[C@@H](O)[C@]1(C)O
MIC (USA300): 32 µg/mL

COC(=O)c1cc(-c2cccc(NC(=O)Nc3ccccc3C)c2)on1
MIC (broth dilution; ATCC29213): > 64 µg/mL

c1cncc(-c2nc3ccccc3[nH]2)c1
MIC (broth dilution; ATCC43300 MRSA; drug-resistant strain): 256 µg/mL

CC(=O)c1ccc(NC(=O)Nc2ccc(Cl)c(C(F)(F)F)c2)cc1
MIC (NCTC8325): 30 µM

COC(=O)c1cc(-c2cccc(NC(=S)Nc3ccc(F)cc3F)c2)on1
MIC (broth dilution; ATCC29213): > 64 µg/mL

Cc1ccc2[nH]c3c(c2c1)CCCC3NCCc1ccc(O)cc1 (stereo not shown)
MIC (broth dilution; MRSA USA300): 16 µg/mL

O=C(CCCCCCCCCCOc1ccccc1)NP(=O)(O)O
MIC (ATCC33591 MRSA; drug-resistant strain): 100 µg/mL

Cc1ccc2nc(-c3ccncc3)[nH]c2c1
MIC (broth dilution; ATCC43300 MRSA; drug-resistant strain): 128 µg/mL

CCCCCCCC/C=C\CCCCCCCCNC(=O)CP(=O)(O)O
MIC (ATCC33591 MRSA; drug-resistant strain): 100 µg/mL

Cc1ccc2nc(-c3c4ccccc4cc4ccccc34)[nH]c2c1
MIC (broth dilution; ATCC43300 MRSA; drug-resistant strain): 128 µg/mL

CN[C@H](CC(C)C)C(=O)N[C@H]1C(=O)N[C@@H](CC(N)=O)C(=O)N[C@H]2C(=O)N[C@H]3C(=O)N[C@H](C(=O)N[C@H](C(=O)O)c4cc(O)cc(O)c4-c4cc3ccc4O)[C@H](O)c3ccc(c(Cl)c3)Oc3cc2cc(c3O[C@@H]2O[C@H](CO)[C@@H](O)[C@H](O)[C@H]2O[C@H]2C[C@](C)(N)[C@H](O)[C@H](C)O2)Oc2ccc(cc2Cl)[C@H]1O
MIC (VRSA; drug-resistant strain): > 16 µg/mL

CN(C)c1ccc(-c2nc3ccccc3[nH]2)cc1
MIC (broth dilution; ATCC43300 MRSA; drug-resistant strain): 128 µg/mL

COC(=O)c1cc(-c2cccc(NC(=S)Nc3ccc(F)c(Cl)c3)c2)on1
MIC (broth dilution; ATCC29213): > 64 µg/mL

CN[C@H](CC(C)C)C(=O)N[C@H]1C(=O)N[C@@H](CC(N)=O)C(=O)N[C@H]2C(=O)N[C@H]3C(=O)N[C@H](C(=O)N[C@H](C(=O)O)c4cc(O)cc(O)c4-c4cc3ccc4O)[C@H](O)c3ccc(c(Cl)c3)Oc3cc2cc(c3O[C@@H]2O[C@H](CO)[C@@H](O)[C@H](O)[C@H]2O[C@H]2C[C@](C)(N)[C@H](O)[C@H](C)O2)Oc2ccc(cc2Cl)[C@H]1O
MIC (BAA2312; drug-resistant strain): 0.78 µg/mL

Cc1ccc2nc(-c3ccc([N+](=O)[O-])cc3)n(Cc3ccccc3)c2c1
MIC (broth dilution; ATCC43300 MRSA; drug-resistant strain): 16 µg/mL

C=C(NC(=O)C(=C)NC(=O)c1csc(C2=N[C@@H]3c4csc(n4)[C@H]4NC(=O)c5csc(n5)[C@H]([C@](C)(O)[C@@H](C)O)NC(=O)[C@H]5CSC(=N5)/C(=C/C)NC(=O)[C@H]([C@@H](C)O)NC(=O)c5csc(n5)[C@]3(CC2)NC(=O)[C@H](C)NC(=O)C(=C)NC(=O)[C@H](C)NC(=O)[C@H]([C@@H](C)CC)N[C@@H]2C=Cc3c([C@H](C)O)cc(nc3[C@H]2O)C(=O)O[C@@H]4C)n1)C(N)=O
MIC (MSSA): 0.06 µg/mL

CN[C@H](CC(C)C)C(=O)N[C@H]1C(=O)N[C@@H](CC(N)=O)C(=O)N[C@H]2C(=O)N[C@H]3C(=O)N[C@H](C(=O)N[C@H](C(=O)O)c4cc(O)cc(O)c4-c4cc3ccc4O)[C@H](O)c3ccc(c(Cl)c3)Oc3cc2cc(c3O[C@@H]2O[C@H](CO)[C@@H](O)[C@H](O)[C@H]2O[C@H]2C[C@](C)(N)[C@H](O)[C@H](C)O2)Oc2ccc(cc2Cl)[C@H]1O
MIC (147; clinical isolate): 0.59 µM

CC1(C)CC[C@]2(C(=O)O)CC[C@]3(C)C(=CC[C@@H]4[C@@]5(C)CC[C@H](O)C(C)(C)[C@@H]5CC[C@]43C)[C@@H]2C1
MIC (252): 256 µg/mL
